Most compounds without a hit are left out; they make up all but 2.1% or so of the library.
H9c2 protect – cardioprotection against H2O2-induced cell death, primary screen, uHTS, H9c2 cells, ATPLite luminescence; H9c2 cardiomyocytes, H2O2 injury protection, 2 h; protection from H2O2 cell death, % at 20 µM; hit rate 0.63% among 360,000;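 active = compounds giving at least 50% protection of heart cells from peroxide-induced death in the single-dose screen, raw or plate-pattern-corrected value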;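 also: 0% = DMSO wells with peroxide and 100% = DMSO wells without peroxide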
UCH37 inh – inhibitors of human UCH37 deubiquitinase, primary screen, biochemical, Ub-AMC cleavage, fluorescence. AID 588478, 2011. hit rate 0.33% among 330,000. inhibition, % (concentration not given with the values). Ubiquitin carboxyl-terminal hydrolase isozyme L5 (Homo sapiens), Q9Y5K5. purified proteasome/UCH37;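 active = mean inhibition over replicate wells above about 20%, limit read from the data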;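 also: 0% = compound-free wells with enzyme and 100% = wells lacking proteasome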
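Material: Human UCH37 enzyme supplied as purified proteasome complex | Schedule: 30 min compound-proteasome preincubation then 25 min substrate reaction, room temperature | Detection: AMC fluorescence from Ub-AMC cleavage, excitation 355 nm, emission 460 nm | Benchmarks: Wells without proteasome as full block, compound-free enzyme plus substrate as uninhibited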
B2AR ag – beta2AR agonists driving receptor internalization, primary screen, cell-based, FAP fluorogen, flow cytometry. Beta-2 adrenergic receptor (Homo sapiens), P07550. Am2.2-beta2AR cells. response, % (test concentration not listed). hit rate 0.43% among 340,000. AID 504454, 2011;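 active = response above a set limit, near 3 SD of response in nonfluorescent compounds, cut at about 42% in these data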
PfGluPho inh – PfG6PD enzyme inhibitors, primary screen, biochemical, fluorescence intensity, uHTS; glucose-6-phosphate dehydrogenase-6-phosphogluconolactonase (Plasmodium falciparum 3D7); PfGluPho enzyme, NADPH resazurin-diaphorase fluorescence; inhibition, % at 20 µM; hit rate 0.78% among 350,000; AID 504690, 2011;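 active = inhibition reaching at least a set limit at 20 µM in the primary screen, cut at about 59% in these data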;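 also: 0% = DMSO wells with substrate and 100% = DMSO wells lacking glucose-6-phosphate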
aDG glyco up – activators of alpha-DG glycosylation, primary screen, uHTS, Pro5-aDG cells, AlphaScreen; hit rate 0.22% among 360,000; alpha-DG glycosylation AlphaScreen (IIH6); 0% Pro5, 100% B10-LARGE cell signal; activation, % at 10 µM; AID 624168, 2012;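 active = activation of at least 8% versus controls, or a plate z-score of at least 8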;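 also: Pro5 are CHO cells carrying HIG-tagged alpha-DG that lacks glycosylation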
HKDC1 inhibitor – HKDC1 hexokinase inhibitors, primary screen, biochemical, fluorescence, uHTS. AID 493160, 2011. recombinant HKDC1, G6PDH/diaphorase resazurin coupled fluorescence. hit rate 0.16% among 340,000. inhibition, % at 20 µM;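 active = inhibition above about 35% when tested at 20 µM, limit read from the data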;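 also: plate controls were DMSO wells with enzyme for no effect and DMSO wells lacking enzyme for full effect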
Target sequence (Q2TB90 whole entry, looked up): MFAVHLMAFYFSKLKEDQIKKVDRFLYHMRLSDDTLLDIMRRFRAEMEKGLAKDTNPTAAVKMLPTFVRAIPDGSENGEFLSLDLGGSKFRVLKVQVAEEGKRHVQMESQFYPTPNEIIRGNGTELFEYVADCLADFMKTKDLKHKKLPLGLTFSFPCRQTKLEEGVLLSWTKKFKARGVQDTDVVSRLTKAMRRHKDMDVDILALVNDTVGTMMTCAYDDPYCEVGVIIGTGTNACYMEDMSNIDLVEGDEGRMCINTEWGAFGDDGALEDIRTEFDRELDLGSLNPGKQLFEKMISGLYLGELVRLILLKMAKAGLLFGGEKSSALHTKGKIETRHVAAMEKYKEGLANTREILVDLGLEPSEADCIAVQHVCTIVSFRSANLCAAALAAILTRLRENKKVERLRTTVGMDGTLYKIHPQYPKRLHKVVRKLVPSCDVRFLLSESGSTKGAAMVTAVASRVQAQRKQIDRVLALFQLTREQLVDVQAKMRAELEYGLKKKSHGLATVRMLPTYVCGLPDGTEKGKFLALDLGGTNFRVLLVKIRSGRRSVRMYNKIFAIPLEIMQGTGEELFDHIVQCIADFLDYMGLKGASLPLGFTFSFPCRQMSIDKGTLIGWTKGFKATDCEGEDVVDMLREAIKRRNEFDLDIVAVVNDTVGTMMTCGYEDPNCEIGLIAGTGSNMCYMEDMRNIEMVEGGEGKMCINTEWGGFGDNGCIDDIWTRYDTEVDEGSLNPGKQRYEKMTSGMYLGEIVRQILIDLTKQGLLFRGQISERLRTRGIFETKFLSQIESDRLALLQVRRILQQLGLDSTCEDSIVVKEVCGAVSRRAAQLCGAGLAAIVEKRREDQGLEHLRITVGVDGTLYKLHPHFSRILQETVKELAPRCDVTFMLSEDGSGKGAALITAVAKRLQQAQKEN
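Test system: HK5 enzyme. Quantity: 5 µg/mL HK5 final. Reagent: glucose and ATP substrates. Schedule: 90 min reaction incubation at room temperature, dark. Technique: resazurin-to-resorufin fluorescence via G6PDH and diaphorase coupling, 525/613 nm. Control set: DMSO wells with and without enzyme mix.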
The depositor's hits bear a star.

Results for CCN(C(=O)CC(C)C)c1nnc(Cn2nnc3ccccc32)s1 ?
H9c2 protect: -15; UCH37 inh: 1; B2AR ag: -10; PfGluPho inh: 0; aDG glyco up: 3; HKDC1 inhibitor: 6

What do the screens show for `Nc1ccc(Br)c2cccnc12`?
H9c2 protect: -11; UCH37 inh: 25*; B2AR ag: 3; PfGluPho inh: 63*; aDG glyco up: 2; HKDC1 inhibitor: 30

Results for O=C1CC(c2ccc3c(c2)OCO3)CN1 (stereo not given) ?
H9c2 protect: 6; UCH37 inh: 27*; B2AR ag: -11; PfGluPho inh: 0; aDG glyco up: 0; HKDC1 inhibitor: -7

Results for COc1ccc(CCNC(=O)c2ccc3nc(-c4ccco4)c(-c4ccco4)nc3c2)cc1OC ?
H9c2 protect: 25; UCH37 inh: -38; B2AR ag: 20; PfGluPho inh: 62*; aDG glyco up: 0; HKDC1 inhibitor: 27

How did NS(=O)(=O)c1ccc(NC2=CC(=O)C(=O)c3ccccc32)cc1 do in these assays?
H9c2 protect: -17; B2AR ag: 7; PfGluPho inh: 42; aDG glyco up: 2; HKDC1 inhibitor: 32

What do the screens show for `O=C(O)CN1C(=O)/C(=C\c2cn(-c3ccccc3)nc2-c2ccccc2)SC1=S`?
H9c2 protect: 2; B2AR ag: -10; PfGluPho inh: -41; aDG glyco up: 0; HKDC1 inhibitor: 7

What do the screens show for `COC(=O)[C@H](C)NC(=O)NCCC1=CCCCC1`?
H9c2 protect: 14; UCH37 inh: 8; B2AR ag: 6; PfGluPho inh: 10; aDG glyco up: 0; HKDC1 inhibitor: -7

What do the screens show for `CCOc1ccc(/C=N/NC(=O)C(O)c2ccccc2)c(O)c1` (stereo not given)?
H9c2 protect: 52*; B2AR ag: 7; PfGluPho inh: -48; aDG glyco up: 0; HKDC1 inhibitor: -3

What do the screens show for `COc1ccc(-c2cc(NC=O)c3ncc(-c4ccc(OC)c(OC)c4)n3c2)cc1OC`?
H9c2 protect: 30; aDG glyco up: 0

Results for Cc1ccc(Cn2ccc(=O)c(OCc3c(Cl)cccc3Cl)c2C)cc1 ?
H9c2 protect: -30; UCH37 inh: 25*; B2AR ag: 16; PfGluPho inh: 18; aDG glyco up: 2; HKDC1 inhibitor: 0

How did CCOC(=O)COc1ccccc1/C=C\[N+](=O)[O-] do in these assays?
H9c2 protect: -23; B2AR ag: 51*; PfGluPho inh: 33; aDG glyco up: 0; HKDC1 inhibitor: 1

How did CCn1cc(C(=O)N2CCc3ccccc32)c(=O)c2cc(S(=O)(=O)N(C)C3CCCCC3)ccc21 do in these assays?
H9c2 protect: 63*; UCH37 inh: 0; B2AR ag: 4; PfGluPho inh: -6; aDG glyco up: -1; HKDC1 inhibitor: -1

What do the screens show for `Cc1cc(NCc2ccccn2)n2ncc(-c3ccccc3)c2n1`?
H9c2 protect: -7; UCH37 inh: -70; B2AR ag: -5; PfGluPho inh: 11; aDG glyco up: 1; HKDC1 inhibitor: -4

How did O=c1c(C=NCCCn2ccnc2)c(-c2ccccc2)[nH]n1-c1nc2ccccc2s1 do in these assays?
H9c2 protect: 6; UCH37 inh: 5; B2AR ag: -4; PfGluPho inh: 15; aDG glyco up: 0; HKDC1 inhibitor: -5

How did COC(=O)C=c1sc(=C(C#N)C(=O)N2CCCCC2)n(-c2ccccc2)c1=O do in these assays?
UCH37 inh: 1

What do the screens show for `N#C/C(=C(/O)c1ccco1)c1nc2ccccc2s1`?
H9c2 protect: -10; UCH37 inh: 20*; B2AR ag: 19; PfGluPho inh: -28; aDG glyco up: 0; HKDC1 inhibitor: 8

How did Cc1ccc(-c2n[nH]c(=O)c3ccccc23)cc1S(=O)(=O)NCC1CCCO1 (stereo not given) do in these assays?
H9c2 protect: 71*; UCH37 inh: 4; B2AR ag: 8; PfGluPho inh: -1; aDG glyco up: 0; HKDC1 inhibitor: -2

What do the screens show for `COc1ccc(/C=C2\Oc3cc(OCC(=O)N4CCC[C@H]4C(=O)O)ccc3C2=O)c(OC)c1`?
H9c2 protect: -2; UCH37 inh: 3; B2AR ag: -1; PfGluPho inh: 5; aDG glyco up: 0; HKDC1 inhibitor: -1

Results for Cc1cc(C=NNC(=O)c2c(Br)cnn2C)c(C)n1-c1cccc(Br)c1 ?
UCH37 inh: 1

Results for O=C1C2C3C=CC(CC3)C2C(=O)N1c1cccc(Br)c1 (stereo not given) ?
H9c2 protect: 76*; UCH37 inh: 3; B2AR ag: -9; PfGluPho inh: 3; aDG glyco up: 0; HKDC1 inhibitor: -5

What do the screens show for `CCN(C(=O)CSc1nnc(Cc2ccccc2F)n1N)C1CCS(=O)(=O)C1` (stereo not given)?
H9c2 protect: 32; UCH37 inh: 27*; B2AR ag: 7; PfGluPho inh: 0; aDG glyco up: 0; HKDC1 inhibitor: -6

Results for CCN(CC)C(=NS(=O)(=O)c1ccc(C)cc1)c1ccccc1 ?
UCH37 inh: 3

Results for COc1cc(C=NNC(=O)c2cccc3ccccc23)ccc1OCC(N)=O ?
UCH37 inh: 3

How did O=C(O)c1cccc(NC(=O)c2ccc3c(c2)C(=O)N(c2ccccc2)C3=O)c1 do in these assays?
H9c2 protect: -3; UCH37 inh: -1; B2AR ag: 2; PfGluPho inh: -3; aDG glyco up: 0; HKDC1 inhibitor: -5

What do the screens show for `CCOc1ccc(CCNC(=O)CCS(=O)(=O)c2ccc(OC)cc2)cc1OCC`?
H9c2 protect: -5; UCH37 inh: 30*; B2AR ag: 2; PfGluPho inh: 5; aDG glyco up: 0; HKDC1 inhibitor: -9

What do the screens show for `CCCn1c(NC(=O)c2ccccc2)nc2ccccc21`?
H9c2 protect: 52*; UCH37 inh: 0; B2AR ag: -16; PfGluPho inh: 22; aDG glyco up: 0; HKDC1 inhibitor: -9

Results for COc1ccc(CNC(=O)C(c2ccc(C)cc2)N(Cc2cccs2)C(=O)c2ccc3c(c2)OCCO3)cc1 (stereo not given) ?
H9c2 protect: 61*; UCH37 inh: 4; B2AR ag: 30; PfGluPho inh: -14; aDG glyco up: -1; HKDC1 inhibitor: -4

What do the screens show for `COc1cc([N+](=O)[O-])cc(C=NNC(=O)Cn2nc(C)cc2C)c1O`?
UCH37 inh: 14

How did CC(Oc1ccc(Cl)cc1Cl)c1nc(-c2ccc(NC(=O)c3cccnc3)cc2)no1 (stereo not given) do in these assays?
H9c2 protect: -10; UCH37 inh: 3; B2AR ag: 16; PfGluPho inh: 16; aDG glyco up: 14*; HKDC1 inhibitor: 9

Compound activity: PubChem BioAssay, several laboratories
